For 17 compounds, viability, differential viability (reversal) and inhibition results are on record in PubChem BioAssay.

Test [1] is described as follows: reduced viability of SK-BR-3 breast cancer cells – cell-based, 24 h, human, pilot screen (AID 572).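 Note: compound exposure lasted between 18 and 24 h rather than exactly 24 h; 100% = carrier-treated control wells.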 The note with it: SK-BR-3 viability, CellTiter-Glo luminescence, at 10 µM, stronger effect = lower value.
Test [2] in a line: HUVEC growth inhibition – cell-based, human, primary screen (AID 575;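 active = viability at or below 30% in both replicate assays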;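 note: 100% = median of untreated cell wells with 0.1% DMSO on each plate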). The conditions noted are these: HUVEC proliferation, CellTiter-Glo luminescence, 72 h; at 10 µM; stronger effect = lower value. Put shortly: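 Test system: HUVEC primary cells. Quantity: 1250 endothelial cells in each well. Dosing: single-point 10 µM, DMSO 0.1% final. Incubation: 72 h treatment at 37 °C. Measured by: CTG luminescence. Control set: DMSO cell controls and MePR drug controls. Plate: collagen-coated 384-well format.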

Test [3] in a line: H69AR cell proliferation blockers – human, duplicate replicates, primary screen (AID 580;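 active = viability at or under a set limit in both replicates, limit being median viability minus 3 SD, cut at about 48% in these data, passing the limit was not always enough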;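 note: 100% = mean luminescence of untreated wells and 0% = no signal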). The note with it: H69AR lung tumor cells viability, ATP luminescence, 72 h; at 10 µM; stronger effect = lower value.
Test [4] can be described thus: MRP1 drug-resistance reversers in H69AR cells – cell-based, doxorubicin co-treatment, pilot screen (AID 601;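 active = viability loss from added drug above about 55%, and viability with drug at most 40%, in both replicates, limit read from the data, passing the limit was not always enough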). The note with it: CellTiter-Glo, 72 h, at 10 µM; for differential viability (reversal): stronger effect = higher value. (Cellular ATP, detected with luciferase, serves as a proxy for viable cell number.)
Test [5] is described as follows: yeast transport mutant growth inhibition pilot in 384-well plates, post-Golgi transport modulator project (AID 636; in the data active = inhibition above about 31%). The note with it: absorbance 615 nm, about 18 h, stronger effect = higher value.
Test [6] can be described thus: growth suppression of yeast trafficking mutant, preliminary HTS, modulators of trafficking downstream of Golgi apparatus project, 1536-format plate, OD 615 nm (AID 637; in the data active = inhibition above about 30%). The note with it: yeast transport mutant growth, absorbance 615 nm, 18 h; stronger effect = higher value.
Setting [7] is: H69AR cells + 2 uM doxorubicin, measured here: viability with 2 uM doxorubicin, stronger effect = lower value.
Where [8] appears, read: H69AR cells, compound alone cytotoxicity.

Each structure is given as a SMILES string. Active and inactive are the calls of the source.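 Rule for the calls, unless noted: active = viability at or below 10% of carrier control in both of two separate runs; inconclusive = viability at or below 10% in only one of the two runs; inactive = the rest.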

`C1=C(CCNc2ncnc3c2cnn3-c2ccccc2)CCCC1`: the viability (commonly a read-out of living cells in per cent, often relative to untreated cells) in test [1] is 98% (inactive); in test [2], 116% (inactive); in test [3], 88.7% (inactive); in test [4] (setting [7]), 82.3%; in test [4] (setting [8]), 88.7%. The differential viability (reversal) in test [4] (H69AR cells + 2 uM doxorubicin) is 6.36% (inactive). The inhibition (as a rule, the relative decrease from the control value, in per cent) in test [5] is -4.13% (inactive); in test [6], 0.91% (inactive).
In the case of `Cn1nnnc1SCC1=C(C(=O)O)N2C(=O)[C@@H](NC(=O)[C@H](O)c3ccccc3)[C@H]2SC1`, the viability was 132% (inactive) in test [1]; 82.9% (inactive) in test [2]; 99.2% (inactive) in test [3]; 96.6% in test [4] (setting [7]); 99.2% in test [4] (setting [8]). The differential viability (reversal) in test [4] (H69AR cells + 2 uM doxorubicin) was 2.56% (inactive). Also, the inhibition was -1.3% (inactive) in test [5] and 0.33% (inactive) in test [6].
On to `Cc1ccc2nc(NC(=O)C3CCCN(S(=O)(=O)c4cccc5nonc45)C3)sc2c1` (stereo unspecified), for which the viability was 97.5% (inactive) in test [1]; 71.6% (inactive) in test [2]; 76% (inactive) in test [3]; 90.8% in test [4] (setting [7]); 76% in test [4] (setting [8]). For the same compound, the differential viability (reversal) in test [4] (H69AR cells + 2 uM doxorubicin) is -14.8% (inactive). The figures for the inhibition in test [5] and in test [6] were -4.34% (inactive) and 1.17% (inactive), respectively.
In the case of `CCOc1ccccc1CN(Cc1ccco1)S(=O)(=O)c1ccc(-n2cnnn2)c(OC)c1`, the viability is 82.5% (inactive) in test [1]; 54.7% (inactive) in test [2]; 6.69% (active) in test [3]; 74.1% in test [4] (setting [7]); 6.69% in test [4] (setting [8]). Besides, the differential viability (reversal) in test [4] (H69AR cells + 2 uM doxorubicin) is -67.4% (inactive). Besides, the inhibition was -3.7% (inactive) in test [5] and -2.06% (inactive) in test [6].
Regarding `CCCC1CCC(C(=O)Nn2cnc3ccccc3c2=O)CC1` (stereo unspecified), the viability in test [1] was 101% (inactive); in test [2], 108% (inactive); in test [3], 91.7% (inactive); in test [4] (setting [7]), 82%; in test [4] (setting [8]), 91.7%. In addition, the differential viability (reversal) in test [4] (H69AR cells + 2 uM doxorubicin) was 9.62% (inactive). Moreover, the inhibition in test [5] was 1.17% (inactive); in test [6] it was 7.05% (inactive).
For the compound `CNC(=O)Oc1ccc2c(c1)[C@]1(C)CCN(C)[C@@H]1N2C`, the viability in test [1] is 112% (inactive); in test [2], 104% (inactive); in test [3], 93.9% (inactive); in test [4] (setting [7]), 101%; in test [4] (setting [8]), 93.9%. In test [4] (H69AR cells + 2 uM doxorubicin), the differential viability (reversal) was -7% (inactive). The inhibition in test [5] is -3.12% (inactive); in test [6], 2% (inactive).
As for `COc1ccccc1N1CCN(C(=O)CSc2nc3ncnc(N)c3[nH]2)CC1`, the viability in test [1] is 110% (inactive); in test [2] it was 96.6% (inactive); in test [3], 92.8% (inactive); in test [4] (setting [7]) it was 89.3%; in test [4] (setting [8]), 92.8%. Further, the differential viability (reversal) in test [4] (H69AR cells + 2 uM doxorubicin) was 3.56% (inactive). Further, the values for the inhibition in test [5] and in test [6] were -4.29% (inactive) and -1.31% (inactive), respectively.
In the case of `Cc1cc(NC(=O)c2cnn3c(C(F)F)cc(C4CC4)nc23)no1`, the viability in test [1] was 131% (inactive); in test [2], 79.6% (inactive); in test [3] it was 82.4% (inactive); in test [4] (setting [7]), 95.1%; in test [4] (setting [8]) it was 82.4%. In test [4] (H69AR cells + 2 uM doxorubicin), the differential viability (reversal) was -12.8% (inactive). Also, the inhibition is -1.43% (inactive) in test [5] and 3.11% (inactive) in test [6].
On to `N#Cc1cc2ccccc2nc1SCC(=O)Nc1ccccc1N1CCOCC1`, for which the viability in test [1] is 93% (inactive); in test [2] it was 64.4% (inactive); in test [3] it was 82.2% (inactive); in test [4] (setting [7]), 93%; in test [4] (setting [8]), 82.2%. Also, the differential viability (reversal) in test [4] (H69AR cells + 2 uM doxorubicin) was -10.8% (inactive). The inhibition is -3.25% (inactive) in test [5] and 0.33% (inactive) in test [6].
As to `COc1ccc(S(=O)(=O)Nc2ccccc2SC)cc1C`, the viability in test [1] was 94% (inactive); in test [2], 87.8% (inactive); in test [3], 87% (inactive); in test [4] (setting [7]), 95.5%; in test [4] (setting [8]) it was 87%. For the same compound, the differential viability (reversal) in test [4] (H69AR cells + 2 uM doxorubicin) was -8.52% (inactive). In addition, the inhibition in test [5] is -6.99% (inactive); in test [6], 0% (inactive).
For `Cc1ccc(-c2nnc(-c3cccc(Br)c3)o2)cc1`, the viability in test [1] was 106% (inactive); in test [2], 99.7% (inactive); in test [3], 89.6% (inactive); in test [4] (setting [7]), 92.7%; in test [4] (setting [8]), 89.6%. Besides, the differential viability (reversal) in test [4] (H69AR cells + 2 uM doxorubicin) is -3% (inactive). Moreover, the inhibition in test [5] is -6.76% (inactive); in test [6] it was 4% (inactive).
On to `CCC(=O)Nc1nn(C)c2nc3c(C)cccc3cc12`, for which the viability in test [1] is 92% (inactive); in test [2], 105% (inactive); in test [3] it was 104% (inactive); in test [4] (setting [7]) it was 86.4%; in test [4] (setting [8]), 104%. Further, the differential viability (reversal) in test [4] (H69AR cells + 2 uM doxorubicin) is 17.2% (inactive). Also, the inhibition in test [5] is -3.47% (inactive); in test [6], -4.18% (inactive).
For the compound `N#Cc1c(NCc2ccccc2)ccnc1NCc1cccnc1`, the viability in test [1] was 78% (inactive); in test [2], 59.2% (inactive); in test [3] it was 98.6% (inactive); in test [4] (setting [7]) it was 94.3%; in test [4] (setting [8]), 98.6%. For the same compound, in test [4] (H69AR cells + 2 uM doxorubicin), the differential viability (reversal) is 4.3% (inactive). Further, the inhibition in test [5] was -6.08% (inactive); in test [6], -0.55% (inactive).
Regarding `CCOc1ccc(NC(=O)C2CC(=O)N(CC)C(=Nc3ccc4c(c3)OCO4)S2)cc1` (stereo unspecified), the viability in test [1] is 87% (inactive); in test [2], 109% (inactive); in test [3], 84% (inactive); in test [4] (setting [7]) it was 84.7%; in test [4] (setting [8]) it was 84%. Further, the differential viability (reversal) in test [4] (H69AR cells + 2 uM doxorubicin) is -0.76% (inactive). Further, the inhibition is -2.84% (inactive) in test [5] and -5.64% (inactive) in test [6].
For the compound `Fc1cccc(NCc2cn3ccccc3n2)c1`, the viability in test [1] is 81% (inactive); in test [2], 105% (inactive); in test [3], 87.6% (inactive); in test [4] (setting [7]), 89.2%; in test [4] (setting [8]) it was 87.6%. For the same compound, the differential viability (reversal) in test [4] (H69AR cells + 2 uM doxorubicin) is -1.66% (inactive). Further, the inhibition in test [5] was -5% (inactive); in test [6], 21.4% (inactive).
As for `O=C(CN1CCN(c2ccccn2)CC1)N1c2ccccc2CCc2ccccc21`, the viability was 95% (inactive) in test [1]; 88.1% (inactive) in test [2]; 107% (inactive) in test [3]; 108% in test [4] (setting [7]); 107% in test [4] (setting [8]). Further, the differential viability (reversal) in test [4] (H69AR cells + 2 uM doxorubicin) was -0.175% (inactive). Besides, the results for the inhibition in test [5] and in test [6] were -6.08% (inactive) and -0.55% (inactive), respectively.
For `O=C(Nc1nonc1NC(=O)C1CCCCC1)C1CCCCC1`, the viability in test [1] was 111% (inactive); in test [2], 84.7% (inactive); in test [3], 89.9% (inactive); in test [4] (setting [7]) it was 86.8%; in test [4] (setting [8]) it was 89.9%. Moreover, the differential viability (reversal) in test [4] (H69AR cells + 2 uM doxorubicin) is 3.04% (inactive). The inhibition in test [5] is -10% (inactive); in test [6], 1.94% (inactive).
